In ChEMBL document CHEMBL1156597, “Structure-activity relationship of kahalalide F synthetic analogues” (J Med Chem, 2008):

Tests used:
[1] = tested on: DU-145; assay: Cytotoxicity against human DU145 cells after 48 hrs by SRB assay; type: functional, cell-based; settings: Homo sapiens, DU-145, 48 h; for CC50: read-out: LC50 (the source's name)
Procedure, shortened: (§1)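 Cells grown in RPMI 1640 with 10% FBS and penicillin/streptomycin at 37 °C and 5% CO₂, trypsinized, then seeded at 5 × 10³/well. After 18 h drug-free attachment, samples in DMSO/EtOH/PBS (0.5:0.5:99) were added for 48 h continuous exposure. Cells were fixed with cold TCA (1 h, 4 °C) and stained with SRB (10 min). Tris-solubilized stain read at 490 nm. Triplicate wells, mean ± SD; GI₅₀ derived.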

[2] = Cytotoxicity against human IGROV cells after 48 hrs by SRB assay; type: functional; settings: for CC50: read-out: LC50 (the source's name); procedure, shortened: as §1
[3] = tested on: SK-MEL-28; assay: Cytotoxicity against human SK-MEL-28 cells after 48 hrs by SRB assay; type: functional, cell-based; settings: Homo sapiens, SK-MEL-28, 48 h; for CC50: read-out: LC50 (the source's name); procedure, shortened: as §1
[4] = tested on: LoVo; assay: Cytotoxicity against human LoVo cells after 48 hrs by SRB assay; type: functional; settings: for CC50: read-out: LC50 (the source's name)
[5] = tested on: LNCaP; assay: Cytotoxicity against human LNcaP cells after 48 hrs by SRB assay; type: functional; settings: for CC50: read-out: LC50 (the source's name); procedure, shortened: as §1
[6] = tested on: HT-29; assay: Cytotoxicity against human HT29 cells after 48 hrs by SRB assay; type: functional, cell-based; settings: Homo sapiens, HT-29, 48 h; for CC50: read-out: LC50 (the source's name); procedure, shortened: as §1
[7] = tested on: PANC-1; assay: Cytotoxicity against human PANC1 cells after 48 hrs by SRB assay; type: functional; settings: PANC-1, 48 h; for CC50: read-out: LC50 (the source's name); procedure, shortened: as §1
[8] = tested on: K562; assay: Cytotoxicity against human K562 cells after 48 hrs by SRB assay; type: functional; settings: K562, 48 h; for CC50: read-out: LC50 (the source's name); procedure, shortened: as §1
[9] = Cytotoxicity against human HeLa-APL cells after 48 hrs by SRB assay; type: functional; procedure, shortened: as §1
[10] = tested on: SK-BR-3; assay: Cytotoxicity against human SKBR3 cells after 48 hrs by SRB assay; type: functional; settings: SK-BR-3, 48 h; for GI50: read-out: GI50; for CC50: read-out: LC50 (the source's name); procedure, shortened: as §1
[11] = tested on: A549; assay: Cytotoxicity against human A549 cells after 48 hrs by SRB assay; type: functional, cell-based; settings: Homo sapiens, A549, 48 h; procedure, shortened: as §1
[12] = tested on: LoVo; assay: Cytotoxicity against human doxorubicin resistant LoVo cells after 48 hrs by SRB assay; type: functional; settings: for CC50: read-out: LC50 (the source's name); procedure, shortened: as §1
[13] = tested on: HeLa; assay: Cytotoxicity against human HeLa cells after 48 hrs by SRB assay; type: functional; settings: for CC50: read-out: LC50 (the source's name); procedure, shortened: as §1
[14] = Cytotoxicity against human IGROV-ET cells after 48 hrs by SRB assay; type: functional; settings: for CC50: read-out: LC50 (the source's name); procedure, shortened: as §1

SMILES: CC[C@@H](C)[C@@H](NC(=O)[C@H](CCCN)NC(=O)[C@H]1CCCN1C(=O)[C@H](NC(=O)[C@@H](NC(=O)[C@@H](NC(=O)[C@H](NC(=O)CCCC(C)C)C(C)C)[C@@H](C)O)C(C)C)C(C)C)C(=O)N[C@H]1C(=O)N[C@H]([C@H](C)CC)C(=O)N[C@H](C(C)C)C(=O)N[C@@H](Cc2ccccc2)C(=O)NCC(=O)N[C@@H](C(C)C)C(=O)O[C@H]1C
- TGI [1]: 1160 nM
- GI50 ([1]; read-out: GI50): 1410 nM
- CC50 [1]: 953 nM
- GI50 [2]: 748 nM
- GI50 ([2]; read-out: GI50): 1640 nM
- CC50 [2]: 361 nM
- TGI [3]: 1700 nM
- GI50 ([3]; read-out: GI50): 1390 nM
- CC50 [3]: 1780 nM
- GI50 [4]: 1840 nM
- TGI [4]: 1850 nM
- CC50 [4]: 1680 nM
- GI50 [5]: 2740 nM
- TGI [5]: 2780 nM
- CC50 [5]: 1420 nM
- GI50 [6]: 2260 nM
- TGI [6]: 2120 nM
- CC50 [6]: 775 nM
- CC50 [7]: 1810 nM
- GI50 [8]: 2530 nM
- TGI [8]: 3040 nM
- CC50 [8]: 1970 nM
- GI50 [9]: 1830 nM
- LC50 (concentration giving 50% net cell kill) [9]: 1450 nM
- TGI [9]: 2860 nM
- TGI [10]: 1640 nM
- GI50 [10]: 1660 nM
- CC50 [10]: 683 nM
- LC50 [11]: 1460 nM
- TGI [11]: 2100 nM
- GI50 ([11]; read-out: GI50): 1630 nM
- GI50 [12]: 830 nM
- TGI [12]: 1020 nM
- CC50 [12]: 362 nM
- CC50 [13]: 526 nM
- GI50 [14]: 465 nM
- GI50 ([14]; read-out: GI50): 722 nM
- CC50 [14]: 308 nM

SMILES: C=C1NC(=O)[C@H](Cc2ccccc2)NC(=O)[C@@H](C(C)C)NC(=O)[C@@H]([C@H](C)CC)NC(=O)[C@H](NC(=O)[C@H](NC(=O)[C@H](CCCN)NC(=O)[C@H]2CCCN2C(=O)[C@H](NC(=O)[C@@H](NC(=O)[C@@H](NC(=O)[C@H](NC(=O)CCCC(C)C)C(C)C)[C@@H](C)O)C(C)C)C(C)C)[C@H](C)CC)[C@H](C)OC(=O)[C@H](C(C)C)NC1=O
- GI50 [1]: 901 nM
- GI50 ([1]; read-out: GI50): 1110 nM
- CC50 [1]: 730 nM
- GI50 [2]: 442 nM
- GI50 ([2]; read-out: GI50): 630 nM
- CC50 [2]: 334 nM
- TGI [3]: 1130 nM
- GI50 ([3]; read-out: GI50): 1100 nM
- CC50 [3]: 1160 nM
- GI50 [4]: 309 nM
- TGI [4]: 318 nM
- CC50 [4]: 295 nM
- GI50 [5]: 1440 nM
- TGI [5]: 1860 nM
- CC50 [5]: 1410 nM
- GI50 [6]: 638 nM
- TGI [6]: 804 nM
- CC50 [6]: 612 nM
- CC50 [7]: 1790 nM
- GI50 [8]: 2470 nM
- TGI [8]: 3010 nM
- CC50 [8]: 1950 nM
- GI50 [9]: 893 nM
- LC50 (concentration giving 50% net cell kill) [9]: 791 nM
- TGI [9]: 842 nM
- TGI [10]: 412 nM
- GI50 [10]: 458 nM
- CC50 [10]: 360 nM
- LC50 [11]: 1070 nM
- TGI [11]: 1140 nM
- GI50 ([11]; read-out: GI50): 1200 nM
- GI50 [12]: 393 nM
- TGI [12]: 3720 nM
- CC50 [12]: 235 nM
- CC50 [13]: 646 nM
- GI50 [14]: 366 nM
- GI50 ([14]; read-out: GI50): 349 nM
- CC50 [14]: 392 nM

SMILES: C/C=C1\NC(=O)[C@H](Cc2ccccc2)NC(=O)[C@@H](C(C)C)NC(=O)[C@@H]([C@H](C)CC)NC(=O)[C@H](NC(=O)[C@H](NC(=O)[C@H](CCCN)NC(=O)[C@H]2CCCN2C(=O)[C@H](NC(=O)[C@@H](NC(=O)[C@@H](NC(=O)[C@H](NC(=O)CC[C@@H](C)[C@H]2CC[C@H]3[C@@H]4CC[C@@H]5C[C@H](OC(=O)C(F)(F)F)CC[C@]5(C)[C@H]4CC[C@]23C)C(C)C)[C@@H](C)O)C(C)C)C(C)C)[C@H](C)CC)[C@H](C)OC(=O)[C@H](C(C)C)NC1=O
- GI50 [1]: 524 nM
- GI50 ([1]; read-out: GI50): 394 nM
- CC50 [1]: 568 nM
- GI50 [2]: 500 nM
- GI50 ([2]; read-out: GI50): 375 nM
- CC50 [2]: 404 nM
- GI50 [3]: 190 nM
- GI50 ([3]; read-out: GI50): 209 nM
- CC50 [3]: 172 nM
- GI50 [4]: 340 nM
- TGI [4]: 374 nM
- CC50 [4]: 795 nM
- GI50 [5]: 851 nM
- TGI [5]: 912 nM
- CC50 [5]: 980 nM
- GI50 [6]: 387 nM
- TGI [6]: 450 nM
- CC50 [6]: 761 nM
- GI50 [7]: 1640 nM
- TGI [7]: 1440 nM
- CC50 [7]: 1440 nM
- GI50 [8]: 967 nM
- TGI [8]: 795 nM
- CC50 [8]: 1170 nM
- GI50 [9]: 1040 nM
- LC50 (concentration giving 50% net cell kill) [9]: 638 nM
- TGI [9]: 802 nM
- TGI [10]: 166 nM
- GI50 [10]: 118 nM
- CC50 [10]: 233 nM
- GI50 [11]: 949 nM
- LC50 [11]: 851 nM
- GI50 ([11]; read-out: GI50): 1060 nM
- GI50 [12]: 227 nM
- TGI [12]: 220 nM
- CC50 [12]: 211 nM
- GI50 [13]: 1070 nM
- TGI [13]: 978 nM
- CC50 [13]: 886 nM
- GI50 [14]: 406 nM
- GI50 ([14]; read-out: GI50): 352 nM
- CC50 [14]: 468 nM
